ChEMBL document CHEMBL3132745, “Synthesis and Antimicrobial Activities of His(2-aryl)-Arg and Trp-His(2-aryl) Classes of Dipeptidomimetics” (Medchemcomm, 2014)
≈ marks a conversion by molar mass, not a printed value. Calls of active or inactive are those of the source. Residues, ends and D or L forms follow the SMILES beside them. *: point of attachment. Boc = CC(C)(C)OC(=O)*

Columns and labels:
LLC-PK1 = test: Cytotoxicity against pig LLC-PK1 cells assessed as cell viability after 48 hrs by neutral red uptake assay; assay type: cell-based, Sus scrofa; details: llc-pk1, 48 h
Procedure, shortened: (§1)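 Neutral red uptake assay on human cancer lines (SK-MEL, KB, BT-549, SK-OV-3) and noncancerous mammalian cells (VERO, LLC-PK1). Highest tested concentration was 10 µg/mL.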

SK-OV-3 = test: Cytotoxicity against human SKOV3 cells assessed as cell viability after 48 hrs by neutral red uptake assay; assay type: cell-based; details: sk-ov-3, 48 h; procedure, shortened: as §1
KB = test: Cytotoxicity against human KB cells assessed as cell viability after 48 hrs by neutral red uptake assay; assay type: cell-based; procedure, shortened: as §1
Aspergillus fumigatus = test: Antifungal activity against Aspergillus fumigatus assessed as growth inhibition; assay type: functional, organism-based
Nakaseomyces glabratus = test: Antifungal activity against Candida glabrata assessed as growth inhibition; assay type: functional, organism-based
Pichia kudriavzevii = test: Antifungal activity against Candida krusei assessed as growth inhibition; assay type: functional, organism-based
Candida albicans = test: Antifungal activity against Candida albicans assessed as growth inhibition; assay type: functional, organism-based
SK-MEL = test: Cytotoxicity against human SK-MEL cells assessed as cell viability after 48 hrs by neutral red uptake assay; assay type: cell-based; procedure, shortened: as §1
Escherichia coli = test: Antibacterial activity against Escherichia coli ATCC 35218 assessed as growth inhibition after 16-20 hrs by CLSI method; assay type: functional, organism-based
Cryptococcus neoformans = test: Antifungal activity against Cryptococcus neoformans ATCC 90113 assessed as growth inhibition after 70-74 hrs by CLSI method; assay type: functional, organism-based
BT-549 = test: Cytotoxicity against human BT549 cells assessed as cell viability after 48 hrs by neutral red uptake assay; assay type: cell-based; details: bt-549, 48 h; procedure, shortened: as §1
Vero = test: Cytotoxicity against african green monkey Vero cells assessed as cell viability after 48 hrs by neutral red uptake assay; assay type: cell-based; details: chlorocebus sabaeus; procedure, shortened: as §1
Staphylococcus aureus [1] = test: Antibacterial activity against methicillin-resistant Staphylococcus aureus ATCC 33591 assessed as growth inhibition after 16-20 hrs by CLSI method; assay type: functional, organism-based
Staphylococcus aureus [2] = test: Antibacterial activity against Staphylococcus aureus ATCC 29213 assessed as growth inhibition after 16-20 hrs by CLSI method; assay type: functional, organism-based
[3] = Cryptococcus neoformans, ATCC 90113, read-out: IC50
[4] = Cryptococcus neoformans, ATCC 90113

| MIC (Cryptococcus neoformans) | Structure (SMILES) | Activity (LLC-PK1) | Activity (SK-OV-3) | Activity (KB) | growth inhibition (GI) (Aspergillus fumigatus) | growth inhibition (GI) (Nakaseomyces glabratus) | growth inhibition (GI) (Pichia kudriavzevii) | growth inhibition (GI) (Candida albicans) | Activity (SK-MEL) | growth inhibition (GI) (Escherichia coli) | MFC (Cryptococcus neoformans) | IC50 (Cryptococcus neoformans; [3]) | Activity (BT-549) | Activity (Vero) | IC50 (Cryptococcus neoformans) | other results |
| --- | --- | --- | --- | --- | --- | --- | --- | --- | --- | --- | --- | --- | --- | --- | --- | --- |
| inactive | COC(=O)[C@H](CCCNC(=N)N)NC(=O)[C@@H](N)Cc1c[nH]c(-c2ccccc2)n1 | > 10 µg/mL | > 10 µg/mL | > 10 µg/mL | inactive | inactive | inactive | inactive | > 10 µg/mL | inactive | inactive | 10.6 µg/mL (≈ 26.3 µM) | > 10 µg/mL | > 10 µg/mL |  |  |
| inactive | CC(C)(C)OC(=O)N[C@@H](Cc1c[nH]c2ccccc12)C(=O)N[C@@H](Cc1c[nH]c(-c2cccc3ccccc23)n1)C(=O)NCc1ccccc1 | > 10 µg/mL | > 10 µg/mL | > 10 µg/mL | inactive | inactive | inactive | inactive | > 10 µg/mL | inactive | inactive |  | > 10 µg/mL | > 10 µg/mL | Not Active |  |
| inactive | COC(=O)[C@H](Cc1c[nH]cn1)NC(=O)[C@H](Cc1c[nH]c2ccccc12)NC(=O)OC(C)(C)C (Boc-Trp-His-OMe) | > 10 µg/mL | > 10 µg/mL | > 10 µg/mL | inactive | inactive | inactive | inactive | > 10 µg/mL | inactive | inactive |  | > 10 µg/mL | > 10 µg/mL | Not Active |  |
|  | COC(=O)[C@H](CCCNC(=N)N)NC(=O)[C@@H](N)Cc1c[nH]c(-c2ccc(C(C)(C)C)cc2)n1 | > 10 µg/mL | > 10 µg/mL | > 10 µg/mL | inactive | inactive | inactive | inactive | > 10 µg/mL | inactive |  | 10.2 µg/mL (≈ 22.2 µM) | > 10 µg/mL | > 10 µg/mL |  | MFC (Cryptococcus neoformans; [4]): 20 µg/mL (≈ 43.7 µM); MIC (Cryptococcus neoformans; [4]): 20 µg/mL (≈ 43.7 µM) |

| Structure (SMILES) | MIC (Cryptococcus neoformans) | Activity (LLC-PK1) | Activity (SK-OV-3) | Activity (KB) | growth inhibition (GI) (Aspergillus fumigatus) | growth inhibition (GI) (Nakaseomyces glabratus) | growth inhibition (GI) (Pichia kudriavzevii) | growth inhibition (GI) (Candida albicans) | Activity (SK-MEL) | growth inhibition (GI) (Escherichia coli) | MFC (Cryptococcus neoformans) | IC50 (Cryptococcus neoformans; [3]) | Activity (BT-549) | Activity (Vero) | IC50 (Cryptococcus neoformans) | other results |
| --- | --- | --- | --- | --- | --- | --- | --- | --- | --- | --- | --- | --- | --- | --- | --- | --- |
| COC(=O)[C@H](Cc1c[nH]c(-c2ccc(-c3ccccc3)cc2)n1)NC(=O)[C@H](Cc1c[nH]c2ccccc12)NC(=O)OC(C)(C)C | inactive | > 10 µg/mL | > 10 µg/mL | > 10 µg/mL | inactive | inactive | inactive | inactive | > 10 µg/mL | inactive | inactive |  | > 10 µg/mL | > 10 µg/mL | Not Active | IC50 (Staphylococcus aureus [1]): Not Active; MBC (Staphylococcus aureus [1]): inactive; MIC (Staphylococcus aureus [1]): inactive; IC50 (Staphylococcus aureus [2]): 19 µg/mL (≈ 31.2 µM); MBC (Staphylococcus aureus [2]): inactive; MIC (Staphylococcus aureus [2]): inactive |
